Assay results published in ChEMBL document CHEMBL1147115 (2007).
Values after ≈ are worked out from the molar mass of the structure shown.

Legend:
Klebsiella pneumoniae [1] = assay: Antimicrobial activity against ESBL producing Klebsiella pneumoniae 265 isolate; type: functional
Klebsiella pneumoniae [2] = assay: Antimicrobial activity against ESBL producing Klebsiella pneumoniae 268 isolate; type: functional
Klebsiella pneumoniae [3] = assay: Antimicrobial activity against ESBL producing Klebsiella pneumoniae 270 isolate; type: functional
Klebsiella pneumoniae [4] = assay: Antimicrobial activity against ESBL producing Klebsiella pneumoniae 260 isolate; type: functional
Klebsiella pneumoniae [5] = assay: Antimicrobial activity against ESBL producing Klebsiella pneumoniae 264 isolate; type: functional
Escherichia coli [6] = assay: Antimicrobial activity against ESBL producing Escherichia coli 311 isolate; type: functional
Klebsiella pneumoniae [7] = assay: Antimicrobial activity against ESBL producing Klebsiella pneumoniae 255 isolate; type: functional
Klebsiella pneumoniae [8] = assay: Antimicrobial activity against ESBL producing Klebsiella pneumoniae 254 isolate; type: functional
Klebsiella pneumoniae [9] = assay: Antimicrobial activity against ESBL producing Klebsiella pneumoniae 259 isolate; type: functional
Klebsiella pneumoniae [10] = assay: Antimicrobial activity against ESBL producing Klebsiella pneumoniae 263 isolate; type: functional
Klebsiella pneumoniae [11] = assay: Antimicrobial activity against ESBL producing Klebsiella pneumoniae 266 isolate; type: functional
Klebsiella pneumoniae [12] = assay: Antimicrobial activity against ESBL producing Klebsiella pneumoniae 257 isolate; type: functional
Klebsiella pneumoniae [13] = assay: Antimicrobial activity against ESBL producing Klebsiella pneumoniae 258 isolate; type: functional
Klebsiella pneumoniae [14] = assay: Antimicrobial activity against ESBL producing Klebsiella pneumoniae 262 isolate; type: functional
Klebsiella pneumoniae [15] = assay: Antimicrobial activity against ESBL producing Klebsiella pneumoniae 256 isolate; type: functional
Klebsiella pneumoniae [16] = assay: Antimicrobial activity against ESBL producing Klebsiella pneumoniae 261 isolate; type: functional
Escherichia coli [17] = assay: Antimicrobial activity against Escherichia coli ATCC 25922 isolate infected thigh infection model ICR mouse; type: functional, Thigh muscle
In short: (§1)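 Female ICR mice (~25 g) were made neutropenic with cyclophosphamide ip (150 and 100 mg/kg, days −4 and −1) and renally impaired with uranyl nitrate 5 mg/kg ip (day −3). Each thigh got 0.1 ml of 10^5 CFU/ml (or 10^7 for high inoculum) im 2 h pre-therapy. Human-simulated regimens were given sc, three mice per group, for 24 h. Efficacy was the log10 CFU/thigh change versus 0-h controls.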

Escherichia coli [18] = assay: Antimicrobial activity against Escherichia coli 120 isolate infected thigh infection model ICR mouse; type: functional, Thigh muscle; in short: as §1
Escherichia coli [19] = assay: Antimicrobial activity against ESBL producing Escherichia coli 320 isolate infected thigh infection model ICR mouse; type: functional, Thigh muscle; in short: as §1
Escherichia coli [20] = assay: Antimicrobial activity against ESBL producing Escherichia coli 321 isolate infected thigh infection model ICR mouse; type: functional, Thigh muscle; in short: as §1
Escherichia coli [21] = assay: Antimicrobial activity against ESBL producing Escherichia coli 322 isolate infected thigh infection model ICR mouse; type: functional, Thigh muscle; in short: as §1
Escherichia coli [22] = assay: Antimicrobial activity against ESBL producing Escherichia coli 310 isolate infected thigh infection model ICR mouse; type: functional, Thigh muscle; in short: as §1
Escherichia coli [23] = assay: Antimicrobial activity against ESBL producing Escherichia coli 312 isolate infected thigh infection model ICR mouse; type: functional, Thigh muscle; in short: as §1
Escherichia coli [24] = assay: Antimicrobial activity against ESBL producing Escherichia coli 318 isolate infected thigh infection model ICR mouse; type: functional, Thigh muscle; in short: as §1
Escherichia coli [25] = assay: Antimicrobial activity against ESBL producing Escherichia coli 243 isolate infected thigh infection model ICR mouse; type: functional, Thigh muscle; in short: as §1
Escherichia coli [26] = assay: Antimicrobial activity against ESBL producing Escherichia coli 285 isolate infected thigh infection model ICR mouse; type: functional, Thigh muscle; in short: as §1
Klebsiella pneumoniae [27] = assay: Antimicrobial activity against ESBL producing Klebsiella pneumoniae 225 isolate infected thigh infection model ICR mouse; type: functional, Thigh muscle; in short: as §1
Klebsiella pneumoniae [28] = assay: Antimicrobial activity against ESBL producing Klebsiella pneumoniae 60 isolate infected thigh infection model ICR mouse; type: functional, Thigh muscle; in short: as §1
Escherichia coli [29] = assay: Antimicrobial activity against ESBL producing Escherichia coli 315 isolate infected thigh infection model ICR mouse; type: functional, Thigh muscle; in short: as §1
Escherichia coli [30] = assay: Antimicrobial activity against ESBL producing Escherichia coli 130 isolate infected thigh infection model ICR mouse; type: functional, Thigh muscle; in short: as §1
Klebsiella pneumoniae [31] = assay: Antimicrobial activity against ESBL producing Klebsiella pneumoniae 265 isolate infected thigh infection model ICR mouse; type: functional, Thigh muscle; in short: as §1
Escherichia coli [32] = assay: Antimicrobial activity against ESBL producing Escherichia coli 133 isolate infected thigh infection model ICR mouse; type: functional, Thigh muscle; in short: as §1
Klebsiella pneumoniae [33] = assay: Antimicrobial activity against ESBL producing Klebsiella pneumoniae 101 isolate infected thigh infection model ICR mouse; type: functional, Thigh muscle; in short: as §1
Klebsiella pneumoniae [34] = assay: Antimicrobial activity against ESBL producing Klebsiella pneumoniae 230 isolate infected thigh infection model ICR mouse; type: functional, Thigh muscle; in short: as §1
Klebsiella pneumoniae [35] = assay: Antimicrobial activity against ESBL producing Klebsiella pneumoniae 268 isolate infected thigh infection model ICR mouse; type: functional, Thigh muscle; in short: as §1
Klebsiella pneumoniae [36] = assay: Antimicrobial activity against ESBL producing Klebsiella pneumoniae 270 isolate infected thigh infection model ICR mouse; type: functional, Thigh muscle; in short: as §1
Klebsiella pneumoniae [37] = assay: Antimicrobial activity against ESBL producing Klebsiella pneumoniae 260 isolate infected thigh infection model ICR mouse; type: functional, Thigh muscle; in short: as §1
Klebsiella pneumoniae [38] = assay: Antimicrobial activity against ESBL producing Klebsiella pneumoniae 264 isolate infected thigh infection model ICR mouse; type: functional, Thigh muscle; in short: as §1
Escherichia coli [39] = assay: Antimicrobial activity against ESBL producing Escherichia coli 311 isolate infected thigh infection model ICR mouse; type: functional, Thigh muscle; in short: as §1
Klebsiella pneumoniae [40] = assay: Antimicrobial activity against ESBL producing Klebsiella pneumoniae 255 isolate infected thigh infection model ICR mouse; type: functional, Thigh muscle; in short: as §1
Klebsiella pneumoniae [41] = assay: Antimicrobial activity against ESBL producing Klebsiella pneumoniae 254 isolate infected thigh infection model ICR mouse; type: functional, Thigh muscle; in short: as §1
Klebsiella pneumoniae [42] = assay: Antimicrobial activity against ESBL producing Klebsiella pneumoniae 259 isolate infected thigh infection model ICR mouse; type: functional, Thigh muscle; in short: as §1
Klebsiella pneumoniae [43] = assay: Antimicrobial activity against ESBL producing Klebsiella pneumoniae 263 isolate infected thigh infection model ICR mouse; type: functional, Thigh muscle; in short: as §1
Klebsiella pneumoniae [44] = assay: Antimicrobial activity against ESBL producing Klebsiella pneumoniae 266 isolate infected thigh infection model ICR mouse; type: functional, Thigh muscle; in short: as §1
Klebsiella pneumoniae [45] = assay: Antimicrobial activity against ESBL producing Klebsiella pneumoniae 257 isolate infected thigh infection model ICR mouse; type: functional, Thigh muscle; in short: as §1
Klebsiella pneumoniae [46] = assay: Antimicrobial activity against ESBL producing Klebsiella pneumoniae 258 isolate infected thigh infection model ICR mouse; type: functional, Thigh muscle; in short: as §1
Klebsiella pneumoniae [47] = assay: Antimicrobial activity against ESBL producing Klebsiella pneumoniae 262 isolate infected thigh infection model ICR mouse; type: functional, Thigh muscle; in short: as §1
Klebsiella pneumoniae [48] = assay: Antimicrobial activity against ESBL producing Klebsiella pneumoniae 256 isolate infected thigh infection model ICR mouse; type: functional, Thigh muscle; in short: as §1
Klebsiella pneumoniae [49] = assay: Antimicrobial activity against ESBL producing Klebsiella pneumoniae 261 isolate infected thigh infection model ICR mouse; type: functional, Thigh muscle; in short: as §1
Klebsiella pneumoniae [50] = assay: Bacteriostasis activity against ESBL producing Klebsiella pneumonia 262 isolate at up to 1.5 ug/ml; type: functional
Klebsiella pneumoniae [51] = assay: Activity against ESBL producing Klebsiella pneumonia 262 isolate at up to 4 ug/ml; type: functional
Klebsiella pneumoniae [52] = assay: Antimicrobial activity against ESBL producing Klebsiella pneumoniae 230 isolate; type: functional
Escherichia coli [53] = assay: Antimicrobial activity against ESBL producing Escherichia coli 130 isolate; type: functional
Escherichia coli [54] = assay: Antimicrobial activity against Escherichia coli ATCC 25922 isolate; type: functional
Escherichia coli [55] = assay: Antimicrobial activity against Escherichia coli 120 isolate; type: functional
Escherichia coli [56] = assay: Antimicrobial activity against ESBL producing Escherichia coli 320 isolate; type: functional
Escherichia coli [57] = assay: Antimicrobial activity against ESBL producing Escherichia coli 321 isolate; type: functional
Escherichia coli [58] = assay: Antimicrobial activity against ESBL producing Escherichia coli 322 isolate; type: functional
Escherichia coli [59] = assay: Antimicrobial activity against ESBL producing Escherichia coli 310 isolate; type: functional
Escherichia coli [60] = assay: Antimicrobial activity against ESBL producing Escherichia coli 312 isolate; type: functional
Escherichia coli [61] = assay: Antimicrobial activity against ESBL producing Escherichia coli 118 isolate; type: functional
Escherichia coli [62] = assay: Antimicrobial activity against ESBL producing Escherichia coli 243 isolate; type: functional
Escherichia coli [63] = assay: Antimicrobial activity against ESBL producing Escherichia coli 285 isolate; type: functional
Klebsiella pneumoniae [64] = assay: Antimicrobial activity against ESBL producing Klebsiella pneumoniae 225 isolate; type: functional
Klebsiella pneumoniae [65] = assay: Antimicrobial activity against ESBL producing Klebsiella pneumoniae 60 isolate; type: functional
Escherichia coli [66] = assay: Antimicrobial activity against ESBL producing Escherichia coli 315 isolate; type: functional
Escherichia coli [67] = assay: Antimicrobial activity against ESBL producing Escherichia coli 133 isolate; type: functional
Klebsiella pneumoniae [68] = assay: Antimicrobial activity against ESBL producing Klebsiella pneumoniae 101 isolate; type: functional

SMILES: C[C@@H](O)[C@H]1C(=O)N2C(C(=O)O)=C(S[C@@H]3CN[C@H](C(=O)Nc4cccc(C(=O)O)c4)C3)[C@H](C)[C@H]12
- MIC (Klebsiella pneumoniae [1]): 0.5 µg/mL (≈ 1.05 µM)
- MIC (Klebsiella pneumoniae [2]): 0.25 µg/mL (≈ 0.526 µM)
- MIC (Klebsiella pneumoniae [3]): 0.5 µg/mL (≈ 1.05 µM)
- MIC (Klebsiella pneumoniae [4]): 1 µg/mL (≈ 2.1 µM)
- MIC (Klebsiella pneumoniae [5]): 4 µg/mL (≈ 8.41 µM)
- MIC (Escherichia coli [6]): 4 µg/mL (≈ 8.41 µM)
- MIC (Klebsiella pneumoniae [7]): 2 µg/mL (≈ 4.21 µM)
- MIC (Klebsiella pneumoniae [8]): 16 µg/mL (≈ 33.6 µM)
- MIC (Klebsiella pneumoniae [9]): 16 µg/mL (≈ 33.6 µM)
- MIC (Klebsiella pneumoniae [10]): 8 µg/mL (≈ 16.8 µM)
- MIC (Klebsiella pneumoniae [11]): 8 µg/mL (≈ 16.8 µM)
- MIC (Klebsiella pneumoniae [12]): 16 µg/mL (≈ 33.6 µM)
- MIC (Klebsiella pneumoniae [13]): 16 µg/mL (≈ 33.6 µM)
- MIC (Klebsiella pneumoniae [14]): 64 µg/mL (≈ 135 µM)
- MIC (Klebsiella pneumoniae [15]): 32 µg/mL (≈ 67.3 µM)
- MIC (Klebsiella pneumoniae [16]): 128 µg/mL (≈ 269 µM)
- fT>MIC (Escherichia coli [17]): 93%
- fT>MIC (Escherichia coli [18]): 77%
- fT>MIC (Escherichia coli [19]): 40%
- fT>MIC (Escherichia coli [20]): 90%
- fT>MIC (Escherichia coli [21]): 90%
- fT>MIC (Escherichia coli [22]): 67%
- fT>MIC (Escherichia coli [23]): 53%
- fT>MIC (Escherichia coli [24]): 90%
- fT>MIC (Escherichia coli [25]): 67%
- fT>MIC (Escherichia coli [26]): 80%
- fT>MIC (Klebsiella pneumoniae [27]): 87%
- fT>MIC (Klebsiella pneumoniae [28]): 90%
- fT>MIC (Escherichia coli [29]): 77%
- fT>MIC (Escherichia coli [30]): 30%
- fT>MIC (Klebsiella pneumoniae [31]): 40%
- fT>MIC (Escherichia coli [32]): 23%
- fT>MIC (Klebsiella pneumoniae [33]): 60%
- fT>MIC (Klebsiella pneumoniae [34]): 60%
- fT>MIC (Klebsiella pneumoniae [35]): 47%
- fT>MIC (Klebsiella pneumoniae [36]): 40%
- fT>MIC (Klebsiella pneumoniae [37]): 30%
- fT>MIC (Klebsiella pneumoniae [38]): 10%
- fT>MIC (Escherichia coli [39]): 10%
- fT>MIC (Klebsiella pneumoniae [40]): 20%
- fT>MIC (Klebsiella pneumoniae [41]): 0%
- fT>MIC (Klebsiella pneumoniae [42]): 0%
- fT>MIC (Klebsiella pneumoniae [43]): 0%
- fT>MIC (Klebsiella pneumoniae [44]): 0%
- fT>MIC (Klebsiella pneumoniae [45]): 0%
- fT>MIC (Klebsiella pneumoniae [46]): 0%
- fT>MIC (Klebsiella pneumoniae [47]): 0%
- fT>MIC (Klebsiella pneumoniae [48]): 0%
- fT>MIC (Klebsiella pneumoniae [49]): 0%
- MIC (Klebsiella pneumoniae [50]): 1.5 µg/mL (≈ 3.15 µM)
- MIC (Klebsiella pneumoniae [51]): 4 µg/mL (≈ 8.41 µM)
- MIC (Klebsiella pneumoniae [52]): 0.094 µg/mL (≈ 0.198 µM)
- MIC (Escherichia coli [53]): 1 µg/mL (≈ 2.1 µM)
- MIC (Escherichia coli [54]): 0.008 µg/mL (≈ 0.0168 µM)
- MIC (Escherichia coli [55]): 0.03 µg/mL (≈ 0.0631 µM)
- MIC (Escherichia coli [56]): 0.5 µg/mL (≈ 1.05 µM)
- MIC (Escherichia coli [57]): 0.012 µg/mL (≈ 0.0252 µM)
- MIC (Escherichia coli [58]): 0.012 µg/mL (≈ 0.0252 µM)
- MIC (Escherichia coli [59]): 0.064 µg/mL (≈ 0.135 µM)
- MIC (Escherichia coli [60]): 0.19 µg/mL (≈ 0.4 µM)
- MIC (Escherichia coli [61]): 0.012 µg/mL (≈ 0.0252 µM)
- MIC (Escherichia coli [62]): 0.064 µg/mL (≈ 0.135 µM)
- MIC (Escherichia coli [63]): 0.023 µg/mL (≈ 0.0484 µM)
- MIC (Klebsiella pneumoniae [64]): 0.016 µg/mL (≈ 0.0336 µM)
- MIC (Klebsiella pneumoniae [65]): 0.012 µg/mL (≈ 0.0252 µM)
- MIC (Escherichia coli [66]): 0.032 µg/mL (≈ 0.0673 µM)
- MIC (Escherichia coli [67]): 1.5 µg/mL (≈ 3.15 µM)
- MIC (Klebsiella pneumoniae [68]): 0.094 µg/mL (≈ 0.198 µM)
